From ChEMBL document CHEMBL1153919, “Pyrano[2,3-e]isoindol-2-ones, new angelicin heteroanalogues” (Bioorg Med Chem Lett, 2009)
Calls of active or inactive are those of the source. No cut-off for these calls is given here.

Columns and labels:
LoVo [1] = assay: Phototoxicity against human LoVo cells exposed to irradiation with 3.75 J/cm'2 UVA light prior to 72 hrs drug exposure by MTT assay; assay type: functional, cell-based; conditions: light or radiation study
In short: (§1)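 Phototoxicity panel: NCTC-2544 keratinocytes, LoVo adenocarcinoma, K562 and Jurkat leukemia cells. Cells with compound received UVA at 2.5 or 3.75 J/cm2. Cell growth was measured by MTT after 72 h of exposure. IC50 is the concentration inhibiting growth by 50%.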

Jurkat [2] = assay: Phototoxicity against human Jurkat cells exposed to irradiation with 2.5 J/cm'2 UVA light prior to 72 hrs drug exposure by MTT assay; assay type: functional, cell-based; conditions: light or radiation study; in short: as §1
Jurkat [3] = assay: Cytotoxicity against human Jurkat cells after 72 hrs by MTT assay; assay type: functional, cell-based
K562 [4] = assay: Phototoxicity against human K562 cells exposed to irradiation with 3.75 J/cm'2 UVA light prior to 72 hrs drug exposure by MTT assay; assay type: functional, cell-based; conditions: K562, light or radiation study; in short: as §1
LoVo [5] = assay: Cytotoxicity against human LoVo cells after 72 hrs by MTT assay; assay type: functional, cell-based
[6] = Cytotoxicity against human NCTC-2544 cells after 72 hrs by MTT assay; assay type: cell-based; conditions: NCTC-2544, 72 h
K562 [7] = assay: Phototoxicity against human K562 cells exposed to irradiation with 2.5 J/cm'2 UVA light prior to 72 hrs drug exposure by MTT assay; assay type: functional, cell-based; conditions: K562, light or radiation study; in short: as §1
LoVo [8] = assay: Phototoxicity against human LoVo cells exposed to irradiation with 2.5 J/cm'2 UVA light prior to 72 hrs drug exposure by MTT assay; assay type: functional, cell-based; conditions: light or radiation study; in short: as §1
Jurkat [9] = assay: Phototoxicity against human Jurkat cells exposed to irradiation with 3.75 J/cm'2 UVA light prior to 72 hrs drug exposure by MTT assay; assay type: functional, cell-based; conditions: light or radiation study; in short: as §1
K562 [10] = assay: Cytotoxicity against human K562 cells after 72 hrs by MTT assay; assay type: functional, cell-based; conditions: K562, 72 h
[11] = Phototoxicity against human NCTC-2544 cells exposed to irradiation with 2.5 J/cm'2 UVA light prior to 72 hrs drug exposure by MTT assay; assay type: cell-based; conditions: NCTC-2544, light or radiation study; in short: as §1
[12] = Phototoxicity against human NCTC-2544 cells exposed to irradiation with 3.75 J/cm'2 UVA light prior to 72 hrs drug exposure by MTT assay; assay type: cell-based; conditions: NCTC-2544, light or radiation study; in short: as §1
Jurkat [13] = assay: Cell cycle arrest in 2.5 J/cm'2 UVA light irradiated human Jurkat cells assessed as accumulation at subG1 phase at 5 uM after 24 hrs by DNA cytometry; assay type: functional
In short: (§2)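 Jurkat (T-cell leukemia) cells were UVA-irradiated at 2.5 J/cm2 in the presence of 5 µM compound. DNA content was analysed by flow cytometry 24 h after irradiation. Controls were non-irradiated cells and cells irradiated without compound. A representative experiment is shown, repeated two times.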

Jurkat [14] = assay: Induction of lipid peroxidation in 2.5 J/cm'2 UVA light irradiated human Jurkat cells at 5 uM by TBARS test; assay type: functional, cell-based
Jurkat [15] = assay: Cell cycle arrest in 2.5 J/cm'2 UVA light irradiated human Jurkat cells assessed as accumulation at G1 phase at 5 uM after 24 hrs by DNA cytometry; assay type: functional; in short: as §2
Jurkat [16] = assay: Induction of lipid peroxidation in 2.5 J/cm'2 UVA light irradiated human Jurkat cells at 20 uM by TBARS test; assay type: functional, cell-based
Jurkat [17] = assay: Cell cycle arrest in 2.5 J/cm'2 UVA light irradiated human Jurkat cells assessed as accumulation at S phase at 5 uM after 24 hrs by DNA cytometry; assay type: functional; in short: as §2
Jurkat [18] = assay: Cell cycle arrest in 2.5 J/cm'2 UVA light irradiated human Jurkat cells assessed as accumulation at G2/M phase at 5 uM after 24 hrs by DNA cytometry; assay type: functional; in short: as §2
Jurkat [19] = assay: Induction of lipid peroxidation in 2.5 J/cm'2 UVA light irradiated human Jurkat cells at 10 uM by TBARS test; assay type: functional, cell-based

Row | SMILES | IC50 (LoVo [1]) | IC50 (Jurkat [2]) | IC50 (Jurkat [3]) | IC50 (K562 [4]) | IC50 (LoVo [5]) | IC50 [6] | IC50 (K562 [7]) | IC50 (LoVo [8]) | IC50 (Jurkat [9]) | IC50 (K562 [10]) | IC50 [11] | IC50 [12] | Activity (Jurkat [13]) | Activity (Jurkat [14]) | Activity (Jurkat [15]) | Activity (Jurkat [16]) | Activity (Jurkat [17]) | Activity (Jurkat [18]) | Activity (Jurkat [19])
1 | CCOC(=O)c1cc2c(oc1=O)-c1cn(-c3ccccc3)cc1CC2 | > 20 µM | > 20 µM | > 20 µM | > 20 µM | > 20 µM | > 20 µM | > 20 µM | > 20 µM | > 20 µM | > 20 µM | > 20 µM | > 20 µM | – | – | – | – | – | – | –
2 | CCOC(=O)c1cc2c(oc1=O)-c1c(c(C(=O)OCC)n(Cc3ccc(OC)cc3)c1C)CC2 | > 20 µM | > 20 µM | > 20 µM | 14 µM | > 20 µM | > 20 µM | > 20 µM | > 20 µM | 13.5 µM | > 20 µM | > 20 µM | > 20 µM | – | – | – | – | – | – | –
3 | CCOC(=O)c1cc2c(oc1=O)-c1c(c(C(=O)OCC)n(C)c1C)CC2 | 11.1 µM | 15.4 µM | > 20 µM | 13.1 µM | > 20 µM | > 20 µM | 13.9 µM | > 20 µM | 15.2 µM | > 20 µM | > 20 µM | > 20 µM | – | – | – | – | – | – | –
4 | Cn1cc2c(c1)-c1oc(=O)ccc1CC2 | > 20 µM | > 20 µM | > 20 µM | > 20 µM | > 20 µM | > 20 µM | > 20 µM | > 20 µM | > 20 µM | > 20 µM | > 20 µM | > 20 µM | – | – | – | – | – | – | –
5 | COc1c2occc2cc2ccc(=O)oc12 [METHOXSALEN] | – | – | > 20 µM | – | > 20 µM | > 20 µM | – | – | – | > 20 µM | 5.5 µM | – | – | – | – | – | – | – | –
6 | CCOC(=O)c1cc2c(oc1=O)-c1c(c(C(=O)OCC)n(Cc3ccc(C)cc3)c1C)CC2 | 15 µM | 16.1 µM | > 20 µM | 9.3 µM | > 20 µM | > 20 µM | 13.5 µM | > 20 µM | 12.8 µM | > 20 µM | > 20 µM | 17 µM | – | – | – | – | – | – | –
7 | Cn1cc2c(c1)-c1oc(=O)c(C(=O)O)cc1CC2 | > 20 µM | > 20 µM | > 20 µM | > 20 µM | > 20 µM | > 20 µM | > 20 µM | > 20 µM | > 20 µM | > 20 µM | > 20 µM | > 20 µM | – | – | – | – | – | – | –
8 | O=c1ccc2ccc3occc3c2o1 [ANGELICIN] | – | – | > 20 µM | – | > 20 µM | > 20 µM | – | – | – | > 20 µM | 4.2 µM | – | – | – | – | – | – | – | –
9 | CCOC(=O)c1c2c(c(C)n1Cc1ccccc1)-c1oc(=O)c(C(=O)OC)cc1CC2 | 7.3 µM | 8.4 µM | > 20 µM | 2.7 µM | > 20 µM | > 20 µM | 6.1 µM | 7.7 µM | 3.7 µM | > 20 µM | 14 µM | 10 µM | 14.8% | Active | 44.7% | Active | 44.2% | 11.7% | Active
10 | CCOC(=O)c1cc2ccc3c(C(=O)OCC)n(C)c(C)c3c2oc1=O | 6.7 µM | > 20 µM | > 20 µM | > 20 µM | > 20 µM | > 20 µM | > 20 µM | 16.2 µM | > 20 µM | > 20 µM | > 20 µM | > 20 µM | – | – | – | – | – | – | –
11 | O=c1ccc2c(o1)-c1cn(Cc3ccccc3)cc1CC2 | > 20 µM | > 20 µM | > 20 µM | > 20 µM | > 20 µM | > 20 µM | > 20 µM | > 20 µM | > 20 µM | > 20 µM | > 20 µM | > 20 µM | – | – | – | – | – | – | –
12 | CCOC(=O)c1cc2c(oc1=O)-c1c(cn(Cc3ccccc3)c1C)CC2 | > 20 µM | > 20 µM | > 20 µM | > 20 µM | > 20 µM | > 20 µM | > 20 µM | > 20 µM | > 20 µM | > 20 µM | > 20 µM | > 20 µM | – | – | – | – | – | – | –
13 | CCOC(=O)c1cc2ccc3c(C(=O)OCC)[nH]c(C)c3c2oc1=O | 17.8 µM | > 20 µM | > 20 µM | > 20 µM | > 20 µM | > 20 µM | > 20 µM | > 20 µM | > 20 µM | > 20 µM | > 20 µM | > 20 µM | – | – | – | – | – | – | –
14 | CCOC(=O)c1c2c(c(C)n1Cc1ccc(OC)cc1)-c1oc(=O)c(C(=O)OC)cc1CC2 | > 20 µM | > 20 µM | > 20 µM | 12.6 µM | > 20 µM | > 20 µM | > 20 µM | > 20 µM | 11.8 µM | > 20 µM | > 20 µM | > 20 µM | – | – | – | – | – | – | –
15 | CCOC(=O)c1cc2c(oc1=O)-c1cn(C)cc1CC2 | > 20 µM | > 20 µM | > 20 µM | > 20 µM | > 20 µM | > 20 µM | > 20 µM | > 20 µM | > 20 µM | > 20 µM | > 20 µM | > 20 µM | – | – | – | – | – | – | –
16 | CCOC(=O)c1c2c(c(C)n1Cc1ccc(C)cc1)-c1oc(=O)c(C(=O)OC)cc1CC2 | > 20 µM | > 20 µM | > 20 µM | 16.6 µM | > 20 µM | > 20 µM | > 20 µM | > 20 µM | 17.8 µM | > 20 µM | > 20 µM | > 20 µM | – | – | – | – | – | – | –
17 | CCOC(=O)c1cc2c(oc1=O)-c1c(c(C(=O)OCC)n(Cc3ccccc3)c1C)CC2 | 9.6 µM | 8.2 µM | > 20 µM | 7.3 µM | > 20 µM | > 20 µM | 7.5 µM | 10.5 µM | 7.2 µM | > 20 µM | 14.6 µM | 10.9 µM | 17.2% | Active | 44.7% | Active | 37.6% | 17.7% | Active
18 | CCOC(=O)c1cc2c(oc1=O)-c1cn(Cc3ccccc3)cc1CC2 | > 20 µM | > 20 µM | > 20 µM | > 20 µM | > 20 µM | > 20 µM | > 20 µM | > 20 µM | > 20 µM | > 20 µM | > 20 µM | > 20 µM | – | – | – | – | – | – | –
19 | CCOC(=O)c1[nH]c(C)c2c1CCc1cc(C(=O)OCC)c(=O)oc1-2 | > 20 µM | > 20 µM | > 20 µM | > 20 µM | > 20 µM | > 20 µM | > 20 µM | > 20 µM | > 20 µM | > 20 µM | > 20 µM | > 20 µM | – | – | – | – | – | – | –
